≈ marks a conversion by molar mass, not a printed value.
How the values were obtained:
Saccharomyces cerevisiae [1] = experiment: Inhibition of Saccharomyces cerevisiae RS321NYCp50 in galactose medium by microtiter plate assay; assay type: functional, organism-based
In short: (§1)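 Yeast in minimal medium with galactose or glucose at 2% final. Samples are dissolved in 10% DMSO at 10× final concentration and added 1:10 to the cell suspension in triplicate, with 10% DMSO wells as controls. Plates are incubated at 30 °C in high humidity for 48-72 h and read when control growth reaches OD 0.15-0.25. Inhibition = 1 − (ODtest − ODblank)/(ODplate median − ODblank); IC50 in µg/mL.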

Saccharomyces cerevisiae [2] = experiment: Inhibition of pRAD52 recombination repair gene/topoisomerase 1 deficient Saccharomyces cerevisiae RS321N carrying pRAD52 in galactose medium by microtiter plate assay; assay type: functional, organism-based; in short: as §1
Saccharomyces cerevisiae [3] = experiment: Inhibition of pRAD52 recombination repair gene/topoisomerase 1 deficient Saccharomyces cerevisiae RS321N carrying pRAD52 in glucose medium by microtiter plate assay; assay type: functional, organism-based; in short: as §1
HeLa = experiment: Cytotoxicity against human HeLa cells by XTT assay; assay type: functional, cell-based
A549 = experiment: Cytotoxicity against human A549 cells by XTT assay; assay type: functional, cell-based
Saccharomyces cerevisiae [4] = experiment: Inhibition of Saccharomyces cerevisiae RS188 expressing wild type erg6 by agar diffusion assay; assay type: functional, organism-based
Saccharomyces cerevisiae [5] = experiment: Inhibition of Saccharomyces cerevisiae RS321 expressing Rad52.erg6.top1 by agar diffusion assay; assay type: functional
Saccharomyces cerevisiae [6] = experiment: Inhibition of Saccharomyces cerevisiae RS322 expressing Rad52.erg6 by agar diffusion assay; assay type: functional

SMILES | IC50 (Saccharomyces cerevisiae [1]) | IC50 (Saccharomyces cerevisiae [2]) | IC50 (Saccharomyces cerevisiae [3]) | IC50 (HeLa) | IC50 (A549) | IC12 (Saccharomyces cerevisiae [4]) | IC12 (Saccharomyces cerevisiae [5]) | IC12 (Saccharomyces cerevisiae [6])
COc1ccc(/C=C\c2cc(OC)c(OC)c(OC)c2)c(O[C@H]2O[C@@H](CO)[C@H](O)[C@@H](O)[C@@H]2O)c1O | 13 µg/mL (≈ 26.3 µM) | > 100 µg/mL | 3 µg/mL | 1.5 µg/mL (≈ 3.03 µM) | 7 µg/mL (≈ 14.2 µM) | – | – | –
COc1ccc(CCc2cc(OC)c(OC)c(OC)c2)c(O[C@H]2O[C@@H](CO)[C@H](O)[C@@H](O)[C@@H]2O)c1O | 25 µg/mL (≈ 50.4 µM) | > 100 µg/mL | > 100 µg/mL | – | – | > 100 µg/mL | > 100 µg/mL | > 100 µg/mL
COc1ccc(/C=C\c2cc(OC)c(OC)c(OC)c2)c(O)c1O [COMBRETASTATIN A-1] | 1.8 µg/mL (≈ 5.42 µM) | 53 µg/mL | 18 µg/mL | – | – | 80.1 µg/mL | 2.2 µg/mL | 33.5 µg/mL
